# Source: PubChem BioAssay (several laboratories)
# PPC-1+TRAIL kill: compounds killing PPC-1 cancer cells with TRAIL present (potentiator screen, no TRAIL-free arm) | PPC-1 cells + TRAIL, ATPLite viability luminescence | cell killing (% activity), % at 4 µM or 5 µM | hit rate 0.41% among 220,000;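 active = cell killing above 50% in the first pass at 4 µM, then a duplicate retest at 5 µM averaging 50% or more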
# FLuc stim CS: affects firefly luciferase, flagging false hits in luciferase stimulation screens. activation factor at 10 µM. ATPlite luciferase biochemical, luminescence, 10 min; 0 = ATP-free wells, 1 = DMSO control. 200,000 tested, under 10 active. P08659. AID 1027;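 active = luciferase activation factor, scaled between plate controls, of at least 2 with compound at 10 µM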
# Target sequence (P08659 whole entry, looked up): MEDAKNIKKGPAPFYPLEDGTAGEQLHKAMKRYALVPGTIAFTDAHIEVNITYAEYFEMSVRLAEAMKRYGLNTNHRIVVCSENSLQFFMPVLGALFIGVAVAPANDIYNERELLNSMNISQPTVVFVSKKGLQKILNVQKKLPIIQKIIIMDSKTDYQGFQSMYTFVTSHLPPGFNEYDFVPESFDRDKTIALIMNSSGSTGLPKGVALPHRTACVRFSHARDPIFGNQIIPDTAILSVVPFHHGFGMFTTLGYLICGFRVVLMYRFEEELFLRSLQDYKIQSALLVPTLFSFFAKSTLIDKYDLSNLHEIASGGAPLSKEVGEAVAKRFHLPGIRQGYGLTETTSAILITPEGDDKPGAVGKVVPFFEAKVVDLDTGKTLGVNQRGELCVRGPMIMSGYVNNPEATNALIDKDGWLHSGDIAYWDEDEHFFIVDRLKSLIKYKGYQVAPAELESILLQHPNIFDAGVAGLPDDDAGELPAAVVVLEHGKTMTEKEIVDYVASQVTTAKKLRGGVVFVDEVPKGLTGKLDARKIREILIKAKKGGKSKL
#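 assay system = Luciferase/luciferin detection reagent, cell-free biochemical luciferase assay | also added = ATP substrate | times = 10 min post-reagent at room temperature | measured by = luminescence from luciferase reaction | measure = luciferase activation, seen as luminescence increase over controls | benchmarks = low control with PBS replacing ATP, high control enzyme plus ATP without compound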
# HSP90 inh: HSP90 refolding inhibition in rabbit reticulocyte lysate; luciferase refolding luminescence, 3 h; inhibition, % at 5.6 µM; hit rate 0.91% among 290,000;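 active = inhibition above the screen-wide mean plus 3 SD, computed separately per campaign, cut at about 16% in these data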;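 also: inhibitors lower the luminescence because luciferase stays unfolded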
# C8 TRAIL sens: sensitizes caspase-8 expressing cells to TRAIL; NB7+C8 cells + TRAIL, ATPlite viability luminescence; inhibition (viability loss, TRAIL sensitization), % at 10 µM; hit rate 1% among 360,000; AID 624354;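 active = compounds causing at least 50% loss of cell viability in the single-dose screen, relative to plate controls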
# FLuc inh counter: Photinus pyralis luciferase inhibition counter-screen. P08659. ATPLite firefly luciferase biochemical luminescence, 10 min. inhibition, % at 10 µM. hit rate 1.5% among 200,000. AID 1006;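 active = inhibition above about 50% when tested at 10 µM, limit read from the data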
# A number is an active result; i = inactive; nt = no result given. A selection: hits, their analogues and other compounds. The true share with any hit is near 2%.
SMILES,PPC-1+TRAIL kill,FLuc stim CS,HSP90 inh,C8 TRAIL sens,FLuc inh counter
Cn1c(-c2ccc(Br)o2)nc2cc(Br)ccc21,i,i,i,i,64
O=C(O)c1cc(Cl)c2c(c1)OCO2,i,nt,i,i,nt
CN(C)c1ccc(C(=O)/C=C/c2ccco2)cc1,i,i,i,54,91
O=C(Nc1ccccc1C(=O)O)c1ccc2ccccc2n1,i,i,i,i,56
CCCCn1nnnc1C(c1cc2ccccc2o1)N(CCN(C)C)Cc1ccccc1 (stereo not drawn),nt,nt,nt,i,nt
Cc1ccc(N/C=C/C(=O)c2ccco2)c(O)c1,i,nt,i,i,nt
COc1cccc(-c2cc3nc(-c4ccccc4)cc(N4CCN(C(=O)c5ccoc5)CC4)n3n2)c1,nt,nt,nt,79,nt
CCN1C[C@@H]2[C@@H]3C(=O)N(C)C(=O)[C@@H]3[C@](Cc3ccccc3)(C1=O)N2C(=O)c1ccc(Cl)cc1,nt,nt,nt,i,nt
COc1ccc(C(=O)Nc2nnc(SCC(=O)Nc3ccc(NC(C)=O)cc3)s2)c(OC)c1,nt,nt,i,i,nt
O=C(c1cc(-c2ccc(O)cc2)on1)N1CCCCCC1,nt,nt,i,i,nt
CN(C)S(=O)(=O)c1ccc(C(=O)Nc2nc3ccccc3[nH]2)cc1,i,i,i,i,i
CCC1CCCCN1C(=O)COC(=O)COc1ccc(Br)cc1 (stereo not drawn),nt,nt,nt,i,nt
COc1ccc(-c2nc3ccccc3n2OCC(=O)O)cc1,i,i,i,i,72
O=C(Cc1ccc(Cl)cc1)Nc1ncc([N+](=O)[O-])s1,i,i,i,i,i
CC(=O)c1cccc(N/C=C\C(=O)c2ccc(C)cc2)c1,61.5,i,i,52.1,91.2
O=C(CCl)N(CCCNC(=O)C(F)(F)F)c1ccc([N+](=O)[O-])cc1,i,nt,i,94.7,nt
O=C(CSc1nnc(-c2c[nH]c3ccccc23)o1)N(Cc1ccccc1)c1ccc(F)cc1,i,i,i,i,i
COc1ccc(/C=N/Nc2cc(C)nc3ccc(Br)cc23)cc1,nt,nt,i,49,nt
CN1CCc2nc(NC(=O)c3cccc(S(=O)(=O)N4CCc5ccccc54)c3)sc2C1,i,i,i,i,i
COc1ccc(/C=N/Nc2nnc(-c3ncc[nH]3)c3ccccc23)cc1,i,i,i,i,71.8
COC(=O)CCC(=O)c1oc2ccc(OC)cc2c1N,i,i,i,i,56
Cn1c(O)c(N=NC(=O)c2ccccc2O)c2ccccc21,i,i,i,i,82
Cc1onc(-c2ccccc2Cl)c1C(=O)NCc1cccnc1,i,i,i,i,i
COc1cc(C(=O)NN=Cc2ccc(N(C)C)cc2)cc(OC)c1OC,nt,nt,nt,i,nt
CC(C)(C)NC(=O)C(c1ccc(F)cc1)N(Cc1ccccc1Cl)C(=O)c1ccn[nH]1 (stereo not drawn),i,i,i,i,i
SMILES,PPC-1+TRAIL kill,FLuc stim CS,HSP90 inh,C8 TRAIL sens,FLuc inh counter
O=C(NCC[C@H]1CC[C@@H](NC(=O)C2CCOCC2)[C@@H](CO)O1)Nc1ccc(Cl)cc1,nt,nt,nt,i,nt
Cc1ccc(OCC(=O)Nc2ccccc2C(N)=O)cc1,nt,nt,i,52,nt
CNC(=O)c1cc(Oc2ccc(NC(=O)Nc3ccc(Cl)c(C(F)(F)F)c3)cc2)ccn1,nt,nt,nt,71,nt
CC(C)(C)C1CCc2sc(C(=O)NNC(=O)CCl)cc2C1 (stereo not drawn),i,i,i,88,57
CN(C)c1ncnc2c1ccn2C1OC(CO)C(O)C1O (stereo not drawn),nt,nt,nt,78,nt
COc1ccccc1C(CC(=O)O)NS(=O)(=O)c1ccc2c(c1)N(C(C)=O)CC(C)O2 (stereo not drawn),nt,nt,i,i,nt
O=C(COC(=O)c1ccc2c(c1)OCCO2)Nc1ccc(F)cc1F,nt,nt,nt,i,nt
Nc1ccc2oc(-c3ccccc3Cl)nc2c1,i,i,i,i,75
NC1=NC[C@@H](CC2CCCCC2)N1CCc1cc(C(F)(F)F)cc(C(F)(F)F)c1,nt,nt,nt,93,nt
CC(=O)n1cc(N(C(=O)CCl)c2ccc([N+](=O)[O-])cc2)c2ccccc21,i,nt,i,72,nt
O=C(Nc1ccc2c(c1)OCO2)Nc1ccccn1,i,i,i,i,50
CCOC(=O)c1ccc(NC(=O)CSc2nncn2-c2cccnc2)cc1,nt,nt,i,i,nt
COc1ccc(OC)c(NC(=O)Nc2nnc(COCCO)s2)c1,nt,nt,nt,i,nt
CC1CN(CC(=O)Nc2ccc([N+](=O)[O-])cc2Br)CC(C)O1 (stereo not drawn),i,i,i,i,i
CC1(C)N=C(N)N=C(N)N1c1cccc(CC(=O)Nc2ccccc2)c1,nt,nt,nt,78,nt
CCOc1ccc(CN(C)C(=O)[C@H](Cc2ccccc2)NC(=O)OCc2ccccc2)cc1OC,nt,nt,i,51,nt
O=C([C@H]1O[C@@H](n2ccc(=O)[nH]c2=O)[C@H](O)[C@@H]1O)N1CCN(c2ccc(Cl)cn2)CC1,nt,nt,nt,i,nt
